Source: ChEMBL document CHEMBL1156147, “Phosphoramidates of 2'-beta-D-arabinouridine (AraU) as phosphate prodrugs; design, synthesis, in vitro activity and metabolism” (Bioorg Med Chem, 2010)
pIC50: −log10 of the molar value. Active and inactive are the calls of the source. The rule behind the calls is not given here.

Key:
[1] = system: Human immunodeficiency virus 2; test: Antiviral activity against HIV2 infected human CEM cells assessed as inhibition of syncytia formation after 4 days; type: functional, organism-based; conditions: CCRF-CEM
Summary of the method: (§1)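 Human CEM cells (~3 × 10^5 cells/mL) were infected with ~100 CCID50/mL of HIV-1(IIIB) or HIV-2(ROD) and seeded with compound dilutions. Syncytia formation was examined microscopically after 4 days at 37 °C. EC50 is the concentration reducing virus-induced cytopathicity by 50%.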

[2] = system: Human immunodeficiency virus 1; test: Antiviral activity against HIV1 3B infected human CEM cells assessed as inhibition of syncytia formation after 4 days; type: functional, organism-based; conditions: CCRF-CEM; summary of the method: as §1
NB-4 = test: Cytostatic activity against human NB4 cells; type: functional, cell-based
Summary of the method: (§2)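 Leukaemia cells were exposed to serial dilutions from 100 μM down to 0.02 μM for 72 h at 37 °C, 5% CO2. MTS was then added for a further 4 h. Absorbance was read at 490 nm and viability calculated relative to untreated controls. IC50 is the concentration at which 50% of cells are no longer viable.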

HL-60 = test: Cytostatic activity against human HL60 cells; type: functional, cell-based; summary of the method: as §2
KG-1 = test: Cytostatic activity human KG1 cells; type: functional, cell-based; summary of the method: as §2
U-937 = test: Cytostatic activity human U937 cells; type: functional, cell-based; summary of the method: as §2
L1210 = test: Cytostatic activity mouse L1210 cells; type: functional, cell-based
CCRF-CEM = test: Cytostatic activity human CEM cells; type: functional, cell-based
LoVo = test: Cytostatic activity against human LoVo cells after 96 hrs by MTT assay; type: functional, cell-based
Summary of the method: (§3)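 Cells were seeded at 5 × 10^3 per well and allowed 24 h to adhere. Compound was added from DMSO stocks as decimal dilutions (final 0.1–100 μM) for 96 h at 37 °C, 5% CO2. MTT (final 0.5 mg/mL) was added for 4 h and formazan solubilised in 10% Triton X-100/PBS. Absorbance was read at 540 nm. IC50 is inhibition relative to control.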

PC-3 = test: Cytostatic activity against human PC3 cells after 96 hrs by MTT assay; type: functional, cell-based; conditions: PC-3, 96 h; summary of the method: as §3
A549 = test: Cytostatic activity against human A549 cells after 96 hrs by MTT assay; type: functional, cell-based; conditions: A549, 96 h; summary of the method: as §3
MCF7 = test: Cytostatic activity against human MCF7 cells after 96 hrs by MTT assay; type: functional, cell-based; conditions: MCF7, 96 h; summary of the method: as §3
Human alphaherpesvirus 1 [3] = test: Antiviral activity against HSV1 KOS assessed as inhibition of virus-induced cytopathicity by cell based assay; type: functional, organism-based
Summary of the method: (§4)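 Cytopathicity reduction in confluent HEL, Vero, HeLa, CFKC or MDCK monolayers. Cells were inoculated with 100 CCID50 of virus and allowed 1–2 h adsorption. Residual virus was then removed and cells were incubated with serially varied compound. CPE was scored once complete in untreated infected controls. EC50 is the concentration halving virus-induced cytopathicity.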

Human alphaherpesvirus 1 [4] = test: Antiviral activity against thymidine kinase deficient acyclovir resistant HSV1 KOS assessed as inhibition of virus-induced cytopathicity by cell based assay; type: functional, organism-based
Human alphaherpesvirus 2 = test: Antiviral activity against Herpes simplex virus2 G assessed as inhibition of virus-induced cytopathicity by cell based assay; type: functional, organism-based; conditions: strain G; summary of the method: as §4
Vaccinia virus = test: Antiviral activity against Vaccinia virus lederle assessed as inhibition of virus-induced cytopathicity by cell based assay; type: functional, organism-based; conditions: Orthopoxvirus vaccinia
[5] = system: Respiratory syncytial virus; test: Antiviral activity against Respiratory syncytial virus Long assessed as inhibition of virus-induced cytopathicity by cell based assay; type: functional, organism-based; summary of the method: as §4
[6] = system: Vesicular stomatitis virus; test: Antiviral activity against Vesicular stomatitis virus assessed as inhibition of virus-induced cytopathicity by cell based assay; type: functional, organism-based
Coxsackievirus B4 = test: Antiviral activity against Coxsackievirus B4 assessed as inhibition of virus-induced cytopathicity by cell based assay; type: functional, organism-based; summary of the method: as §4
[7] = system: Mammalian orthoreovirus 1; test: Antiviral activity against Reovirus 1 assessed as inhibition of virus-induced cytopathicity by cell based assay; type: functional, organism-based; summary of the method: as §4
Sindbis virus = test: Antiviral activity against Sindbis virus assessed as inhibition of virus-induced cytopathicity by cell based assay; type: functional, organism-based; summary of the method: as §4
Punta Toro virus = test: Antiviral activity against Punta Toro virus assessed as inhibition of virus-induced cytopathicity by cell based assay; type: functional, organism-based; summary of the method: as §4
Influenza A virus [8] = test: Antiviral activity against influenza A virus H1N1 assessed as inhibition of virus-induced cytopathicity by cell based assay; type: functional, organism-based
Influenza A virus [9] = test: Antiviral activity against influenza A virus H3N2 assessed as inhibition of virus-induced cytopathicity by cell based assay; type: functional, organism-based
Human respirovirus 3 = test: Antiviral activity against Human parainfluenza virus 3 assessed as inhibition of virus-induced cytopathicity by cell based assay; type: functional, organism-based; summary of the method: as §4
[10] = Metabolic stability assessed as half life in the presence of carboxypeptidase Y after 3 hrs at pH 7.6; type: ADME; conditions: Saccharomyces cerevisiae (yeast)

| SMILES | inhibition [1] | inhibition [2] | pIC50 (NB-4) | pIC50 (HL-60) | pIC50 (KG-1) | pIC50 (U-937) | pIC50 (L1210) | pIC50 (CCRF-CEM) | inhibition (Human alphaherpesvirus 1 [3]) | inhibition (Human alphaherpesvirus 1 [4]) | inhibition (Human alphaherpesvirus 2) | inhibition (Vaccinia virus) | inhibition [5] | inhibition [6] | inhibition (Coxsackievirus B4) | inhibition [7] | inhibition (Sindbis virus) | inhibition (Punta Toro virus) | inhibition (Influenza A virus [8]) | inhibition (Influenza A virus [9]) | also measured |
| --- | --- | --- | --- | --- | --- | --- | --- | --- | --- | --- | --- | --- | --- | --- | --- | --- | --- | --- | --- | --- | --- |
| CC(C)OC(=O)[C@H](C)NP(=O)(OC[C@H]1O[C@@H](n2ccc(=O)[nH]c2=O)[C@@H](O)[C@@H]1O)Oc1cccc2ccccc12 (some centres not stated) | inactive | inactive | 4.11 | 4.08 | 4.17 | < 4.00 | 3.60 | 3.74 | inactive | inactive | inactive | inactive | inactive | inactive | inactive | inactive | inactive | inactive | inactive | inactive | pIC50 (LoVo): < 4.00; pIC50 (PC-3): < 4.00; pIC50 (A549): < 4.00; pIC50 (MCF7): < 4.00; inhibition (Human respirovirus 3): inactive |
| COC(=O)[C@H](C)NP(=O)(OC[C@H]1O[C@@H](n2ccc(=O)[nH]c2=O)[C@@H](O)[C@@H]1O)Oc1ccccc1 (some centres not stated) | inactive | inactive | 4.28 | < 4.00 | 4.49 | < 4.00 | < 3.30 | < 3.30 | inactive | inactive | inactive | inactive | inactive | inactive | inactive | inactive | inactive | inactive | inactive | inactive | pIC50 (LoVo): < 4.00; pIC50 (PC-3): < 4.00; pIC50 (A549): < 4.00; pIC50 (MCF7): < 4.00; inhibition (Human respirovirus 3): inactive |
| C[C@H](NP(=O)(OC[C@H]1O[C@@H](n2ccc(=O)[nH]c2=O)[C@@H](O)[C@@H]1O)Oc1ccccc1)C(=O)OCc1ccccc1 (some centres not stated) | inactive | inactive | 4.42 | < 4.00 | 4.20 | 4.04 | 3.74 | 3.73 | inactive | inactive | inactive | inactive | inactive | inactive | inactive | inactive | inactive | inactive | inactive | inactive | pIC50 (LoVo): < 4.00; pIC50 (PC-3): < 4.00; pIC50 (A549): < 4.00; pIC50 (MCF7): < 4.00; half-life [10]: 15 min; inhibition (Human respirovirus 3): inactive |
| C[C@@H](NP(=O)(OC[C@H]1O[C@@H](n2ccc(=O)[nH]c2=O)[C@@H](O)[C@@H]1O)Oc1ccccc1)C(=O)OCc1ccccc1 (some centres not stated) | inactive | inactive | 4.06 | 4.04 | 4.05 | < 4.00 | 3.33 | 3.50 | inactive | inactive | inactive | inactive | inactive | inactive | inactive | inactive | inactive | inactive | inactive | inactive | pIC50 (LoVo): < 4.00; pIC50 (PC-3): < 4.00; pIC50 (A549): < 4.00; pIC50 (MCF7): 4.30; inhibition (Human respirovirus 3): inactive |
| O=C(CNP(=O)(OC[C@H]1O[C@@H](n2ccc(=O)[nH]c2=O)[C@@H](O)[C@@H]1O)Oc1ccccc1)OCc1ccccc1 (some centres not stated) | inactive | inactive | 4.28 | < 4.00 | 4.41 | < 4.00 | 3.59 | 3.71 | inactive | inactive | inactive | inactive | inactive | inactive | inactive | inactive | inactive | inactive | inactive | inactive | pIC50 (LoVo): < 4.00; pIC50 (PC-3): < 4.00; pIC50 (A549): < 4.00; pIC50 (MCF7): < 4.00; inhibition (Human respirovirus 3): inactive |
| O=c1ccn([C@@H]2O[C@H](CO)[C@@H](O)[C@@H]2O)c(=O)[nH]1 [ARAURIDINE] | inactive | inactive | 4.16 | 4.05 | 4.60 | < 4.00 | 3.77 | < 3.30 | inactive | inactive | inactive | inactive | inactive | inactive | inactive | inactive | inactive | inactive | inactive | inactive | inhibition (Human respirovirus 3): inactive |
